In assay [1] the target is T1, Histone-lysine N-methyltransferase SETD7 (Homo sapiens, UniProt Q8WTS6).
T1 sequence (Q8WTS6 whole entry): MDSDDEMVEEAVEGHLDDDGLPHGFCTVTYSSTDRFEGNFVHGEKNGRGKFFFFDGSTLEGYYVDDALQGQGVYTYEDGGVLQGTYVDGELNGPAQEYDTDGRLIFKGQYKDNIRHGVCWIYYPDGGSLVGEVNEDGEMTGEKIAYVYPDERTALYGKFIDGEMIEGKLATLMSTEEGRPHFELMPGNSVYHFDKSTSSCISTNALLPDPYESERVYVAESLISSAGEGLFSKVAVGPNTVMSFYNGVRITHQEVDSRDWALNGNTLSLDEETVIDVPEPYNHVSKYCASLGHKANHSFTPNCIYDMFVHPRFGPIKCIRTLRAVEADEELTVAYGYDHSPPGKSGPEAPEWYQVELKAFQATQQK
Description: Inhibition of SET7-mediated methylation of histone H3 after 90 mins by scintillation counting in presence of S-adenosyl-l-[methyl-3H]methionine.

Assay [2] has as its target Protein arginine N-methyltransferase 1 (Homo sapiens, UniProt Q99873). Description: Inhibition of PRMT1-mediated methylation of NPL3 after 90 mins by scintillation counting in presence of S-adenosyl-l-[methyl-3H]methionine.
Assay [3] has as its target T2, Histone-arginine methyltransferase CARM1 (Homo sapiens, UniProt Q86X55).
T2 sequence (Q86X55 whole entry): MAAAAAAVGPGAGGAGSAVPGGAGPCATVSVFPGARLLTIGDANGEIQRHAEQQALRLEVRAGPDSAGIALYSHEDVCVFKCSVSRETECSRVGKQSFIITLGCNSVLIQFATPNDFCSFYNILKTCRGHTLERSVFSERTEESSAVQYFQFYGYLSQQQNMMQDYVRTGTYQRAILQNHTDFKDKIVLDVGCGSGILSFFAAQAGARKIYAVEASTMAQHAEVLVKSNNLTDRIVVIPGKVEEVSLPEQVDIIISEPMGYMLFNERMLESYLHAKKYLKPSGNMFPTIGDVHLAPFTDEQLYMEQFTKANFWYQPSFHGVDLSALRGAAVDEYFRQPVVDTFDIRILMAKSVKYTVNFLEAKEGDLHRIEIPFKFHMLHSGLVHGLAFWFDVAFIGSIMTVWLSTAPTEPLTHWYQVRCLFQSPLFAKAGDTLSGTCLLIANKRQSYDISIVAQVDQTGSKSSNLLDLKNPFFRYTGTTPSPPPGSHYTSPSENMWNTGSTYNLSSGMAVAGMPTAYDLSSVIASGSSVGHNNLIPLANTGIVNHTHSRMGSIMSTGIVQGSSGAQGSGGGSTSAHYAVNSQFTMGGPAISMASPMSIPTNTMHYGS
Description: Inhibition of CARM1-mediated methylation of PABP1 after 90 mins by scintillation counting in presence of S-adenosyl-l-[methyl-3H]methionine.

Assay [4] deals with T3, Histone-arginine methyltransferase CARM1 (Homo sapiens) (UniProt Q86X55).
T3 sequence (whole entry): T2 sequence (Q86X55 whole entry)
Description: Inhibition of CARM1-mediated methylation of PABP1 at 20 uM after 90 mins by scintillation counting in presence of S-adenosyl-l-[methyl-3H]methionine. In outline: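 Recombinant CARM1 with PABP1 substrate in PBS pH 7.4 containing [³H]AdoMet, compound at 20 μM. Incubated 90 min at 30 °C, then SDS-PAGE, PVDF transfer and overnight film fluorography. Substrate bands cut out for scintillation counting.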

Activity calls are given as the source filed them. The rule behind the calls is not given here.

Chain of Protein arginine N-methyltransferase 1 (Q99873 whole entry): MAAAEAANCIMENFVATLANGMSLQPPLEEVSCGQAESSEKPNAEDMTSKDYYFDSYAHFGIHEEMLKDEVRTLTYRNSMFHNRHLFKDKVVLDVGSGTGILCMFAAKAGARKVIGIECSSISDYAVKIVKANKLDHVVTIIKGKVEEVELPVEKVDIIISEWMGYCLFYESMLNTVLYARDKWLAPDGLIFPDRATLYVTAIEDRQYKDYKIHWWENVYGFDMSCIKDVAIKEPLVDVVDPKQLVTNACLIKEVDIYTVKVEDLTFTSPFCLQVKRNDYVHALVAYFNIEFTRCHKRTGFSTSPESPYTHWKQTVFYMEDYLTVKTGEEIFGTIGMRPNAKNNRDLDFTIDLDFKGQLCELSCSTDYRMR

Consider `O=C1/C(=C/c2ccc(O)c(Br)c2)CN(Cc2ccc(Cl)cc2)C/C1=C\c1ccc(O)c(Br)c1`, for which the results for the IC50 in assay [1], in assay [2] and in assay [3] were more than 600 µM, more than 667 µM and 12.2 µM, respectively.

Turning to `O=C1/C(=C/c2ccc(O)c(Br)c2)CN(Cc2ccccc2Cl)C/C1=C\c1ccc(O)c(Br)c1`, the figures for the IC50 in assay [1], in assay [2] and in assay [3] were more than 667 µM, more than 667 µM and 12.5 µM, respectively.

Turning to `O=C1/C(=C/c2ccc(O)c(Br)c2)CN(CCc2ccccc2)C/C1=C\c1ccc(O)c(Br)c1`, the figures for the IC50 in assay [1], in assay [2] and in assay [3] were more than 667 µM, more than 667 µM and 14.8 µM, respectively.

Consider `O=C1/C(=C/c2ccc(O)c(Br)c2)CN(CCCc2ccccc2)C/C1=C\c1ccc(O)c(Br)c1`, for which the inhibition result in assay [4] was “inactive”. Moreover, the results for the IC50 in assay [1], in assay [2] and in assay [3] were more than 667 µM, more than 667 µM and 16 µM, respectively.

Turning to `Cc1ccc(CN2C/C(=C\c3ccc(O)c(Br)c3)C(=O)/C(=C/c3ccc(O)c(Br)c3)C2)cc1`, the inhibition entry in assay [4] is “inactive”. The IC50 in assay [1] was more than 333 µM; in assay [2], more than 667 µM; in assay [3], 11.9 µM.

As for `Cc1ccccc1CN1C/C(=C\c2ccc(O)c(Br)c2)C(=O)/C(=C/c2ccc(O)c(Br)c2)C1`, the IC50 in assay [1] is more than 667 µM; in assay [2], more than 667 µM; in assay [3] it was 10.3 µM.

As for `COc1ccccc1CN1C/C(=C\c2ccc(O)c(Br)c2)C(=O)/C(=C/c2ccc(O)c(Br)c2)C1`, the inhibition result in assay [4] is “inactive”.

With `COc1ccc(CN2C/C(=C\c3ccc(O)c(Br)c3)C(=O)/C(=C/c3ccc(O)c(Br)c3)C2)cc1`, in assay [4], the inhibition entry is “inactive”.

For the compound `COc1cccc(CN2C/C(=C\c3ccc(O)c(Br)c3)C(=O)/C(=C/c3ccc(O)c(Br)c3)C2)c1`, in assay [4], the inhibition entry is “inactive”.

In general, IC50 refers to the point on the concentration scale where inhibition reaches its midpoint.

These data come from ChEMBL document CHEMBL1799916, “Novel 3,5-bis(bromohydroxybenzylidene)piperidin-4-ones as coactivator-associated arginine methyltransferase 1 inhibitors: enzyme selectivity and cellular activity” (J Med Chem, 2011).
